Measured values as given in ChEMBL document CHEMBL4152188, “Design, synthesis and biological evaluation of C(4) substituted monobactams as antibacterial agents against multidrug-resistant Gram-negative bacteria” (Eur J Med Chem, 2018).
Values after ≈ are worked out from the molar mass of the structure shown.

What was measured:
Assay type in all cases: functional
Escherichia coli [1] = experiment: Antibacterial activity against Escherichia coli isolate 210737 after 18 hrs by CLSI broth microdilution method; details: isolate 210737, 18 h
Pseudomonas aeruginosa [2] = experiment: Selectivity index, ratio of MIC for against IMP-4 producing Pseudomonas aeruginosa isolate 209471 to MIC for against IMP-4 producing Pseudomonas aeruginosa isolate 209471 in presence of BPL
Klebsiella pneumoniae [3] = experiment: Selectivity index, ratio of MIC for against KPC-2 producing Klebsiella pneumoniae isolate 212229 to MIC for against KPC-2 producing Klebsiella pneumoniae isolate 212229 in presence of BPL
Escherichia coli [4] = experiment: Selectivity index, ratio of MIC for against extended-spectrum beta-lactamase producing Escherichia coli isolate 208687 to MIC for extended-spectrum beta-lactamase producing Escherichia coli isolate 208687 in presence of BPL
Klebsiella pneumoniae [5] = experiment: Antibacterial activity against KPC-2 producing Klebsiella pneumoniae isolate 212229 after 18 hrs in presence of BPL by CLSI broth microdilution method; details: isolate 212229, 18 h
Outline: (§1)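 CLSI broth microdilution against clinical isolates (ESBL E. coli, KPC-2 MDR K. pneumoniae, IMP-4 MDR P. aeruginosa; five per species). Iron limitation: Mueller-Hinton broth supplemented with 16 mg/liter 2,2'-bipyridyl to complex iron and induce iron uptake systems. Read-out: MIC.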

Klebsiella pneumoniae [6] = experiment: Antibacterial activity against KPC-2 producing Klebsiella pneumoniae isolate 212232 after 18 hrs by CLSI broth microdilution method; details: isolate 212232, 18 h
Klebsiella pneumoniae [7] = experiment: Antibacterial activity against KPC-2 producing Klebsiella pneumoniae isolate 209735 after 18 hrs in presence of BPL by CLSI broth microdilution method; details: isolate 209735, 18 h; outline: as §1
Pseudomonas aeruginosa [8] = experiment: Antibacterial activity against IMP-4 producing Pseudomonas aeruginosa isolate 207272 after 18 hrs by CLSI broth microdilution method; details: isolate 207272, 18 h
Pseudomonas aeruginosa [9] = experiment: Antibacterial activity against IMP-4 producing Pseudomonas aeruginosa isolate 207272 after 18 hrs in presence of BPL by CLSI broth microdilution method; details: isolate 207272, 18 h; outline: as §1
Escherichia coli [10] = experiment: Antibacterial activity against extended-spectrum beta-lactamase producing Escherichia coli isolate 208687 after 18 hrs in presence of BPL by CLSI broth microdilution method; details: isolate 208687, 18 h; outline: as §1
Escherichia coli [11] = experiment: Antibacterial activity against extended-spectrum beta-lactamase producing Escherichia coli isolate 106342 after 18 hrs in presence of BPL by CLSI broth microdilution method; details: isolate 106342, 18 h; outline: as §1
Klebsiella pneumoniae [12] = experiment: Antibacterial activity against KPC-2 producing Klebsiella pneumoniae isolate 209735 after 18 hrs by CLSI broth microdilution method; details: isolate 209735, 18 h
Escherichia coli [13] = experiment: Antibacterial activity against extended-spectrum beta-lactamase producing Escherichia coli isolate 208687 after 18 hrs by CLSI broth microdilution method; details: isolate 208687, 18 h
Pseudomonas aeruginosa [14] = experiment: Selectivity index, ratio of MIC for against IMP-4 producing Pseudomonas aeruginosa isolate 212886 to MIC for against IMP-4 producing Pseudomonas aeruginosa isolate 212886 in presence of BPL
Klebsiella pneumoniae [15] = experiment: Antibacterial activity against KPC-2 producing Klebsiella pneumoniae isolate 212229 after 18 hrs by CLSI broth microdilution method; details: isolate 212229, 18 h
Klebsiella pneumoniae [16] = experiment: Antibacterial activity against KPC-2 producing Klebsiella pneumoniae isolate 212423 after 18 hrs by CLSI broth microdilution method; details: isolate 212423, 18 h
Pseudomonas aeruginosa [17] = experiment: Antibacterial activity against IMP-4 producing Pseudomonas aeruginosa isolate 209471 after 18 hrs by CLSI broth microdilution method; details: isolate 209471, 18 h
Pseudomonas aeruginosa [18] = experiment: Antibacterial activity against IMP-4 producing Pseudomonas aeruginosa isolate 208247 after 18 hrs in presence of BPL by CLSI broth microdilution method; details: isolate 208247, 18 h; outline: as §1
Pseudomonas aeruginosa [19] = experiment: Antibacterial activity against IMP-4 producing Pseudomonas aeruginosa isolate 212886 after 18 hrs in presence of BPL by CLSI broth microdilution method; details: isolate 212886, 18 h; outline: as §1
Pseudomonas aeruginosa [20] = experiment: Selectivity index, ratio of MIC for against IMP-4 producing Pseudomonas aeruginosa isolate 207272 to MIC for against IMP-4 producing Pseudomonas aeruginosa isolate 207272 in presence of BPL
Pseudomonas aeruginosa [21] = experiment: Antibacterial activity against IMP-4 producing Pseudomonas aeruginosa isolate 209321 after 18 hrs by CLSI broth microdilution method; details: isolate 209321, 18 h
Klebsiella pneumoniae [22] = experiment: Selectivity index, ratio of MIC for against KPC-2 producing Klebsiella pneumoniae isolate 209632 to MIC for against KPC-2 producing Klebsiella pneumoniae isolate 209632 in presence of BPL
Escherichia coli [23] = experiment: Selectivity index, ratio of MIC for against extended-spectrum beta-lactamase producing Escherichia coli isolate 212648 to MIC for extended-spectrum beta-lactamase producing Escherichia coli isolate 212648 in presence of BPL
Escherichia coli [24] = experiment: Antibacterial activity against extended-spectrum beta-lactamase producing Escherichia coli isolate 212648 after 18 hrs in presence of BPL by CLSI broth microdilution method; details: isolate 212648, 18 h; outline: as §1
Pseudomonas aeruginosa [25] = experiment: Selectivity index, ratio of MIC for against IMP-4 producing Pseudomonas aeruginosa isolate 209321 to MIC for against IMP-4 producing Pseudomonas aeruginosa isolate 209321 in presence of BPL
Escherichia coli [26] = experiment: Antibacterial activity against extended-spectrum beta-lactamase producing Escherichia coli isolate 209285 after 18 hrs in presence of BPL by CLSI broth microdilution method; details: isolate 209285, 18 h; outline: as §1
Klebsiella pneumoniae [27] = experiment: Selectivity index, ratio of MIC for against KPC-2 producing Klebsiella pneumoniae isolate 209735 to MIC for against KPC-2 producing Klebsiella pneumoniae isolate 209735 in presence of BPL
Escherichia coli [28] = experiment: Selectivity index, ratio of MIC for against extended-spectrum beta-lactamase producing Escherichia coli isolate 106342 to MIC for extended-spectrum beta-lactamase producing Escherichia coli isolate 106342 in presence of BPL
Klebsiella pneumoniae [29] = experiment: Antibacterial activity against KPC-2 producing Klebsiella pneumoniae isolate 212423 after 18 hrs in presence of BPL by CLSI broth microdilution method; details: isolate 212423, 18 h; outline: as §1
Klebsiella pneumoniae [30] = experiment: Selectivity index, ratio of MIC for against KPC-2 producing Klebsiella pneumoniae isolate 212232 to MIC for against KPC-2 producing Klebsiella pneumoniae isolate 212232 in presence of BPL
Pseudomonas aeruginosa [31] = experiment: Antibacterial activity against IMP-4 producing Pseudomonas aeruginosa isolate 209321 after 18 hrs in presence of BPL by CLSI broth microdilution method; details: isolate 209321, 18 h; outline: as §1
Klebsiella pneumoniae [32] = experiment: Antibacterial activity against KPC-2 producing Klebsiella pneumoniae isolate 209632 after 18 hrs in presence of BPL by CLSI broth microdilution method; details: isolate 209632, 18 h; outline: as §1
Escherichia coli [33] = experiment: Antibacterial activity against extended-spectrum beta-lactamase producing Escherichia coli isolate 212648 after 18 hrs by CLSI broth microdilution method; details: isolate 212648, 18 h
Klebsiella pneumoniae [34] = experiment: Selectivity index, ratio of MIC for against KPC-2 producing Klebsiella pneumoniae isolate 212423 to MIC for against KPC-2 producing Klebsiella pneumoniae isolate 212423 in presence of BPL
Escherichia coli [35] = experiment: Selectivity index, ratio of MIC for against Escherichia coli isolate 210737 to MIC for Escherichia coli isolate 210737 in presence of BPL
Escherichia coli [36] = experiment: Selectivity index, ratio of MIC for against extended-spectrum beta-lactamase producing Escherichia coli isolate 209285 to MIC for extended-spectrum beta-lactamase producing Escherichia coli isolate 209285 in presence of BPL
Escherichia coli [37] = experiment: Antibacterial activity against Escherichia coli isolate 210737 after 18 hrs in presence of BPL by CLSI broth microdilution method; details: isolate 210737, 18 h; outline: as §1
Klebsiella pneumoniae [38] = experiment: Antibacterial activity against KPC-2 producing Klebsiella pneumoniae isolate 209632 after 18 hrs by CLSI broth microdilution method; details: isolate 209632, 18 h
Escherichia coli [39] = experiment: Antibacterial activity against extended-spectrum beta-lactamase producing Escherichia coli isolate 209285 after 18 hrs by CLSI broth microdilution method; details: isolate 209285, 18 h
Klebsiella pneumoniae [40] = experiment: Antibacterial activity against KPC-2 producing Klebsiella pneumoniae isolate 212232 after 18 hrs in presence of BPL by CLSI broth microdilution method; details: isolate 212232, 18 h; outline: as §1
Pseudomonas aeruginosa [41] = experiment: Antibacterial activity against IMP-4 producing Pseudomonas aeruginosa isolate 208247 after 18 hrs by CLSI broth microdilution method; details: isolate 208247, 18 h
Pseudomonas aeruginosa [42] = experiment: Antibacterial activity against IMP-4 producing Pseudomonas aeruginosa isolate 212886 after 18 hrs by CLSI broth microdilution method; details: isolate 212886, 18 h
Pseudomonas aeruginosa [43] = experiment: Antibacterial activity against IMP-4 producing Pseudomonas aeruginosa isolate 209471 after 18 hrs in presence of BPL by CLSI broth microdilution method; details: isolate 209471, 18 h; outline: as §1
Pseudomonas aeruginosa [44] = experiment: Selectivity index, ratio of MIC for against IMP-4 producing Pseudomonas aeruginosa isolate 208247 to MIC for against IMP-4 producing Pseudomonas aeruginosa isolate 208247 in presence of BPL
Escherichia coli [45] = experiment: Antibacterial activity against extended-spectrum beta-lactamase producing Escherichia coli isolate 106342 after 18 hrs by CLSI broth microdilution method; details: isolate 106342, 18 h

MIC (Escherichia coli [1]): 0.5 mg/L (≈ 0.892 µM)
MIC (Klebsiella pneumoniae [5]): 0.125 mg/L
MIC (Klebsiella pneumoniae [6]): 4 mg/L (≈ 7.14 µM)
MIC (Klebsiella pneumoniae [7]): 4 mg/L
MIC (Pseudomonas aeruginosa [8]): 8 mg/L (≈ 14.3 µM)
MIC (Pseudomonas aeruginosa [9]): 8 mg/L
MIC (Escherichia coli [10]): 0.25 mg/L
MIC (Escherichia coli [11]): 0.25 mg/L
MIC (Klebsiella pneumoniae [12]): 16 mg/L (≈ 28.5 µM)
MIC (Escherichia coli [13]): 0.5 mg/L (≈ 0.892 µM)
MIC (Klebsiella pneumoniae [15]): 0.5 mg/L (≈ 0.892 µM)
MIC (Klebsiella pneumoniae [16]): 0.5 mg/L (≈ 0.892 µM)
MIC (Pseudomonas aeruginosa [17]): 16 mg/L (≈ 28.5 µM)
MIC (Pseudomonas aeruginosa [18]): 8 mg/L
MIC (Pseudomonas aeruginosa [19]): 16 mg/L
MIC (Pseudomonas aeruginosa [21]): 16 mg/L (≈ 28.5 µM)
MIC (Escherichia coli [24]): 0.25 mg/L
MIC (Escherichia coli [26]): 0.125 mg/L
MIC (Klebsiella pneumoniae [29]): 0.25 mg/L
MIC (Pseudomonas aeruginosa [31]): 16 mg/L
MIC (Klebsiella pneumoniae [32]): 1 mg/L
MIC (Escherichia coli [33]): 1 mg/L (≈ 1.78 µM)
MIC (Escherichia coli [37]): 0.5 mg/L
MIC (Klebsiella pneumoniae [38]): 4 mg/L (≈ 7.14 µM)
MIC (Escherichia coli [39]): 0.5 mg/L (≈ 0.892 µM)
MIC (Klebsiella pneumoniae [40]): 0.5 mg/L
MIC (Pseudomonas aeruginosa [41]): 8 mg/L (≈ 14.3 µM)
MIC (Pseudomonas aeruginosa [42]): 16 mg/L (≈ 28.5 µM)
MIC (Pseudomonas aeruginosa [43]): 8 mg/L
MIC (Escherichia coli [45]): 0.5 mg/L (≈ 0.892 µM)
Compound: COC[C@@H]1[C@H](NC(=O)/C(=N\OC(c2cc(=O)c(O)cn2O)C(C)C)c2csc(N)n2)C(=O)N1S(=O)(=O)O (stereo not given in full)
Selectivity Index (Pseudomonas aeruginosa [2]): 2
Selectivity Index (Klebsiella pneumoniae [3]): 4
Selectivity Index (Escherichia coli [4]): 2
Selectivity Index (Pseudomonas aeruginosa [14]): 1
Selectivity Index (Pseudomonas aeruginosa [20]): 1
Selectivity Index (Klebsiella pneumoniae [22]): 4
Selectivity Index (Escherichia coli [23]): 4
Selectivity Index (Pseudomonas aeruginosa [25]): 1
Selectivity Index (Klebsiella pneumoniae [27]): 4
Selectivity Index (Escherichia coli [28]): 2
Selectivity Index (Klebsiella pneumoniae [30]): 8
Selectivity Index (Klebsiella pneumoniae [34]): 2
Selectivity Index (Escherichia coli [35]): 1
Selectivity Index (Escherichia coli [36]): 4
Selectivity Index (Pseudomonas aeruginosa [44]): 1
